# Source: ChEMBL document CHEMBL3751740, “New MKLP-2 inhibitors in the paprotrain series: Design, synthesis and biological evaluations” (Bioorg Med Chem, 2016)
# Assays:
# HT-29 = assay: Growth inhibition of human HT-29 cells incubated for 4 days by WST-1 assay; assay type: functional; settings: HT-29, 96 h
# Summary of the method: (§1)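 Cells were kept at 37 °C under 5% CO2 and plated on day 0 at 500–5000 cells/well. On day 1 they received ten concentrations from 0.0025 to 50 µM (final), in triplicate. On day 4 WST-1 was added, followed by 30 min–4 h incubation and absorbance at 450 nm. GI50 is the concentration killing 50% of cells.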
# HepG2 = assay: Growth inhibition of human HepG2 cells incubated for 4 days by WST-1 assay; assay type: functional; settings: HepG2, 96 h; summary of the method: as §1
# K562 = assay: Growth inhibition of human K562 cells incubated for 4 days by WST-1 assay; assay type: functional; settings: K562, 96 h; summary of the method: as §1
# [1] = Growth inhibition of human MIAPaCa2 cells incubated for 4 days by WST-1 assay; assay type: functional; settings: MIA PaCa-2, 96 h; summary of the method: as §1
# A549 = assay: Growth inhibition of human A549 cells incubated for 4 days by WST-1 assay; assay type: functional; settings: A549, 96 h; summary of the method: as §1
# [2] = molecular target: T1, Kinesin-like protein KIF23 (Homo sapiens) (UniProt Q02241); assay: Inhibition of porcine brain microtubule-stimulated human recombinant GST-tagged MKLP1 ATPase activity at 1 mM by microplate reader in presence of Mg2+ ATP relative to control
# T1 sequence (whole entry): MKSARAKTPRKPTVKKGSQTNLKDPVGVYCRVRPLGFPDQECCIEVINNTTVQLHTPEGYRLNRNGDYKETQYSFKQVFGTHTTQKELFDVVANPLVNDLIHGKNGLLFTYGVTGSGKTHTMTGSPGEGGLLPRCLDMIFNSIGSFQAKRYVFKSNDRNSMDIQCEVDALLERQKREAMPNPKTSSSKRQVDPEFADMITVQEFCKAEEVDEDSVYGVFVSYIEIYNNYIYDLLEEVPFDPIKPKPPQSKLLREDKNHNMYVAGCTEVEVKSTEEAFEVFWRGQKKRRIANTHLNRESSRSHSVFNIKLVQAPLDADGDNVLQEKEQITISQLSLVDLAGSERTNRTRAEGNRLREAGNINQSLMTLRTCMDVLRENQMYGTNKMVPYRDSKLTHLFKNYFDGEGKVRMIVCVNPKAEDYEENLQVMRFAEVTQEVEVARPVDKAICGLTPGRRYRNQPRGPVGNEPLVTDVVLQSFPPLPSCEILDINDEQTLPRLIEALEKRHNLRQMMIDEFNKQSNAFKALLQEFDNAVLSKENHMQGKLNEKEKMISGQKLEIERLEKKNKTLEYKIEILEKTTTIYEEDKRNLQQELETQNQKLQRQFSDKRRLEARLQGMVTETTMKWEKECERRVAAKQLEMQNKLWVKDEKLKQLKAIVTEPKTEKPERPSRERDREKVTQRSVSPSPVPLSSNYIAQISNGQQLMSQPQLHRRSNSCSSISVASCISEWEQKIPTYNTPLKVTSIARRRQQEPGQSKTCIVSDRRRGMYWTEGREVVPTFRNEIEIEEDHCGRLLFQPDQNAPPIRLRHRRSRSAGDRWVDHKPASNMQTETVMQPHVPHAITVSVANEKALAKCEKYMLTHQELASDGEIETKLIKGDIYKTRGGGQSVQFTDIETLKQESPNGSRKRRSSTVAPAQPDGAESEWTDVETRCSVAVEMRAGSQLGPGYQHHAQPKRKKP
# Summary of the method: (§2)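 Motor domain at 15 µM final, in 7.5 mM PIPES-NaOH pH 7.0 with […], 10 µM Taxol, ELIPA 1 and 2 reagents and 1.25 mg/mL microtubules. AMP-PNP, a slowly hydrolysable ATP analog and general ATPase inhibitor, tested at 1 mM. Reaction started with 1 mM Mg2+ATP at 22 °C and read kinetically at 360 nm. Run in triplicate.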
# [3] = molecular target: T2, Kinesin-1 heavy chain (Homo sapiens) (UniProt P33176); assay: Inhibition of porcine brain microtubule-stimulated human recombinant GST-tagged Kif5B ATPase activity at 1 mM by microplate reader in presence of Mg2+ ATP relative to control; summary of the method: as §2
# T2 sequence (whole entry): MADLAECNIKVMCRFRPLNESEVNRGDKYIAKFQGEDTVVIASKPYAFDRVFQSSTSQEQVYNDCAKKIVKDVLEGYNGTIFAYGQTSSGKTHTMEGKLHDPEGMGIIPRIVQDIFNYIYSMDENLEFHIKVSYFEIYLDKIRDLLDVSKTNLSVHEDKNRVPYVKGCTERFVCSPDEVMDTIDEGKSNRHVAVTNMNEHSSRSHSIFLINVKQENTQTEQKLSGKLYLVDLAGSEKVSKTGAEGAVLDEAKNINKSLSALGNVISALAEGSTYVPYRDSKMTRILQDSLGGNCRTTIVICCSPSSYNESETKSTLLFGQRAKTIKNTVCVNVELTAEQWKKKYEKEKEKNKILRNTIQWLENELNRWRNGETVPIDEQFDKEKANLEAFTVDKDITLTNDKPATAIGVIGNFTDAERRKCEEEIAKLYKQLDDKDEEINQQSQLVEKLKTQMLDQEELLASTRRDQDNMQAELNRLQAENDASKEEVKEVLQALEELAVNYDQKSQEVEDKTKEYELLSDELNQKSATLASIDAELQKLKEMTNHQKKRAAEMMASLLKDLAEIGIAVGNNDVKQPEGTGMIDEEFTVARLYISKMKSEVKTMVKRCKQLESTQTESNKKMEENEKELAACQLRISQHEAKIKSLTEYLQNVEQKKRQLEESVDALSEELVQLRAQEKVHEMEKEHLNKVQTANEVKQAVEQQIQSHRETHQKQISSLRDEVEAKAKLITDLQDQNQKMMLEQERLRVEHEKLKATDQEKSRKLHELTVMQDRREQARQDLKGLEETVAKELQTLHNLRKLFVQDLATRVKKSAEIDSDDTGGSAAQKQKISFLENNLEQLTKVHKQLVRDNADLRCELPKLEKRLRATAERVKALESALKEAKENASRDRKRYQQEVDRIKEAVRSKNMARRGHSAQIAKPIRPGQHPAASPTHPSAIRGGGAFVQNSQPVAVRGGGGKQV
GI50 (HT-29) [µM],GI50 (HepG2) [µM],GI50 (K562) [µM],GI50 (A549) [µM],Structure (SMILES),GI50 [1] [µM],inhibition [2] [%],inhibition [3] [%]
26.2,> 50,4,9.4,COc1ccc2[nH]cc(/C(C#N)=C/c3cccnc3)c2c1,5.5,–,–
–,–,–,–,Nc1ncnc2c1ncn2[C@@H]1O[C@H](COP(=O)(O)OP(=O)(O)NP(=O)(O)O)[C@@H](O)[C@H]1O,–,> 30,> 30
